From ChEMBL document CHEMBL5107938, “Synthesis and biological evaluation of selective phosphonate-bearing 1,2,3-triazole-linked sialyltransferase inhibitors” (RSC Med Chem, 2021)

Legend:
[1] = target: T1, Beta-galactoside alpha-2,6-sialyltransferase 1 (Homo sapiens) (UniProt P15907); test: Inhibition of recombinant human ST6Gal I at 100 uM incubated for 1 hrs in the presence of CMP-Neu5Ac as donor and LacNAc as acceptor by luminescence based CMP-Glo assay relative to control
T1 sequence (whole entry): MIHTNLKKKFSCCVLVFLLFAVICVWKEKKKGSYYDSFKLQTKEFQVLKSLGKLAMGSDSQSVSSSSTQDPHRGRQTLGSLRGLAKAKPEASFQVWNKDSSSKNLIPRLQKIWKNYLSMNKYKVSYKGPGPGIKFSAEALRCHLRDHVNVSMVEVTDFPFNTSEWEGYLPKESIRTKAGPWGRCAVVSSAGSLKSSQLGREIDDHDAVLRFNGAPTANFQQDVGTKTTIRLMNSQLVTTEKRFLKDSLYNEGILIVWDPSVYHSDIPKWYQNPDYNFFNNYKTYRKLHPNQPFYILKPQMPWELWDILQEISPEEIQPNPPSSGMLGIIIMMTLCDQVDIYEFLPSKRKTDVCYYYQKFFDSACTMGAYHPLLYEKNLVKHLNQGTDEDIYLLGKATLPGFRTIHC
Method in brief: (§1)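 Human enzyme reaction with 1 mM acceptor and 100 μM CMP-Neu5Ac donor. Test agent at 10 or 100 μM, incubated for a single hour. CMP formed as by-product was converted in a luciferase reaction, and luminescence, linear with CMP concentration, was read. Percent inhibition was calculated against control.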

[2] = target: T2, CMP-N-acetylneuraminate-beta-galactosamide-alpha-2,3-sialyltransferase 1 (Homo sapiens) (UniProt Q11201); test: Inhibition of recombinant human ST3Gal I at 100 uM incubated for 1 hrs in the presence of CMP-Neu5Ac as donor and Gal-beta1,3-GalNAc as acceptor by luminescence based CMP-Glo assay relative to control; method in brief: as §1
T2 sequence (whole entry): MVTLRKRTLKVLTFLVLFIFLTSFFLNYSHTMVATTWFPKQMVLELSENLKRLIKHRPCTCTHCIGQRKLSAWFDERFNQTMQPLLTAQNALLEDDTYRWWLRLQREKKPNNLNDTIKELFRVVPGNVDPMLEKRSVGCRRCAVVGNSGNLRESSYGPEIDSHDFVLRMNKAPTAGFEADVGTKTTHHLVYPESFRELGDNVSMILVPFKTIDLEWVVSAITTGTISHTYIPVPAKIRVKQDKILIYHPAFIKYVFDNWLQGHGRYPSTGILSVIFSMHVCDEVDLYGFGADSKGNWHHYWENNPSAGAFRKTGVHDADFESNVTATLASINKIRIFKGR

[3] = target: T3, Beta-galactoside alpha-2,6-sialyltransferase 1 (Homo sapiens, UniProt P15907); test: Inhibition of recombinant human ST6Gal I incubated for 1 hrs in the presence of CMP-Neu5Ac as donor and LacNAc as acceptor by luminescence based CMP-Glo assay
T3 sequence (P15907 whole entry): T1 sequence (whole entry)
Method in brief: (§2)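 For hST6Gal I, the Km for CMP-Neu5Ac was determined with acceptor held at 1 mM. Ki was determined only for agents exceeding 50% inhibition at 10 μM in the screen (1 mM acceptor, 100 μM donor). Read-out was luciferase-coupled luminescence of released CMP after a single-hour incubation.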

[4] = target: T1, Beta-galactoside alpha-2,6-sialyltransferase 1 (Homo sapiens); test: Inhibition of recombinant human ST6Gal I at 10 uM incubated for 1 hrs in the presence of CMP-Neu5Ac as donor and LacNAc as acceptor by luminescence based CMP-Glo assay relative to control; method in brief: as §1
[5] = target: T1, Beta-galactoside alpha-2,6-sialyltransferase 1 (Homo sapiens); test: Ratio of Km for Substrate activity at recombinant human ST6Gal I to Ki for inhibition of recombinant human ST6Gal I at 10 uM incubated for 1 hrs in the presence of CMP-Neu5Ac as donor and LacNAc as acceptor; method in brief: as §2

| Compound | inhibition [2] | inhibition [4] | further results |
| --- | --- | --- | --- |
| O=c1ccn([C@@H]2O[C@H](Cn3cc(C(O)c4cccc(Oc5ccccc5)c4)nn3)[C@@H](O)[C@H]2O)c(=O)[nH]1 (some centres undefined) | 43% |  | inhibition [1]: 84% |
| O=c1ccn([C@@H]2O[C@H](COCc3cn(C(c4cccc(OC(F)(F)C(F)F)c4)P(=O)(O)O)nn3)[C@@H](O)[C@H]2O)c(=O)[nH]1 (single isomer, unassigned) [listing 1 of 2 here] |  |  | Ki [3]: 6.7 µM |
| O=c1ccn([C@@H]2O[C@H](COCc3cn(C(c4ccc(F)cc4)P(=O)(O)O)nn3)[C@@H](O)[C@H]2O)c(=O)[nH]1 (single isomer, unassigned) |  | 44% |  |
| O=c1ccn([C@@H]2O[C@H](COCc3cn(C(c4cccc(Oc5ccccc5)c4)P(=O)(O)O)nn3)[C@@H](O)[C@H]2O)c(=O)[nH]1 (stereo in doubt; 13a-(l)) [listing 1 of 2 here] |  |  | Ki [3]: 50 µM |
| O=c1ccn([C@@H]2O[C@H](COCc3cn(C(c4cccc(Oc5ccccc5)c4)P(=O)(O)O)nn3)[C@@H](O)[C@H]2O)c(=O)[nH]1 (stereo in doubt; 13a-(s)) [listing 1 of 2 here] |  |  | Ki [3]: 40 µM |
| O=c1ccn([C@@H]2O[C@H](COCc3cn(C(c4ccc(F)c(Oc5ccccc5)c4)P(=O)(O)O)nn3)[C@@H](O)[C@H]2O)c(=O)[nH]1 (stereo in doubt; 13c-(l)) [listing 1 of 2 here] |  |  | Ki [3]: 34 µM |
| O=c1ccn([C@@H]2O[C@H](COCc3cn(C(c4ccc(F)c(Oc5ccccc5)c4)P(=O)(O)O)nn3)[C@@H](O)[C@H]2O)c(=O)[nH]1 (stereo in doubt; 13c-(l)) [listing 2 of 2 here] | 9% | 59% | Ratio [5]: 1.1 |
| O=c1ccn([C@@H]2O[C@H](COCc3cn(C(c4ccc(F)c(Oc5ccccc5)c4)P(=O)(O)O)nn3)[C@@H](O)[C@H]2O)c(=O)[nH]1 (stereo in doubt; 13c-(s)) [listing 1 of 2 here] |  |  | Ki [3]: 6 µM |
| O=c1ccn([C@@H]2O[C@H](COCc3cn(C(c4ccc(F)c(Oc5ccccc5)c4)P(=O)(O)O)nn3)[C@@H](O)[C@H]2O)c(=O)[nH]1 (stereo in doubt; 13c-(s)) [listing 2 of 2 here] | 43% | 57% | Ratio [5]: 6 |
| O=c1ccn([C@@H]2O[C@H](COCc3cn(C(c4ccc(F)cc4)P(=O)(O)O)nn3)[C@@H](O)[C@H]2O)c(=O)[nH]1 (stereo in doubt; 13d-(l)) |  | 45% |  |
| O=c1ccn([C@@H]2O[C@H](COCc3cn(C(c4cccc(OC(F)(F)C(F)F)c4)P(=O)(O)O)nn3)[C@@H](O)[C@H]2O)c(=O)[nH]1 (stereo in doubt; 13f-(l)) [listing 1 of 2 here] |  |  | Ki [3]: 3.4 µM |
| O=c1ccn([C@@H]2O[C@H](COCc3cn(C(c4csc5ccccc45)P(=O)(O)O)nn3)[C@@H](O)[C@H]2O)c(=O)[nH]1 (stereo in doubt; 13g-(l)) |  | 21% |  |
| O=c1ccn([C@@H]2O[C@H](COCc3cn(C(c4csc5ccccc45)P(=O)(O)O)nn3)[C@@H](O)[C@H]2O)c(=O)[nH]1 (stereo in doubt; 13g-(s)) |  | 25% |  |

Now from value to compound, other results behind:

| inhibition [2] | inhibition [4] | Compound | further results |
| --- | --- | --- | --- |
| 49% | 65% | O=c1ccn([C@@H]2O[C@H](COCc3cn(C(c4cccc(OC(F)(F)C(F)F)c4)P(=O)(O)O)nn3)[C@@H](O)[C@H]2O)c(=O)[nH]1 (single isomer, unassigned) [listing 2 of 2 here] | Ratio [5]: 5.6 |
|  | 41% | O=c1ccn([C@@H]2O[C@H](COCc3cn(C(c4cccc(OC5CCCC5)c4)P(=O)(O)O)nn3)[C@@H](O)[C@H]2O)c(=O)[nH]1 (single isomer, unassigned) |  |
|  | 23% | O=c1ccn([C@@H]2O[C@H](COCc3cn(C(c4cccc(C(F)(F)F)c4)P(=O)(O)O)nn3)[C@@H](O)[C@H]2O)c(=O)[nH]1 (single isomer, unassigned; form 1) |  |
|  | 39% | O=c1ccn([C@@H]2O[C@H](COCc3cn(C(c4cccc(C(F)(F)F)c4)P(=O)(O)O)nn3)[C@@H](O)[C@H]2O)c(=O)[nH]1 (single isomer, unassigned; form 2) |  |
| 2% | 26% | O=c1ccn([C@@H]2O[C@H](COCc3cn(C(c4cccc(Oc5ccccc5)c4)P(=O)(O)O)nn3)[C@@H](O)[C@H]2O)c(=O)[nH]1 (stereo in doubt; 13a-(l)) [listing 2 of 2 here] | Ratio [5]: 0.7 |
| 28% | 62% | O=c1ccn([C@@H]2O[C@H](COCc3cn(C(c4cccc(Oc5ccccc5)c4)P(=O)(O)O)nn3)[C@@H](O)[C@H]2O)c(=O)[nH]1 (stereo in doubt; 13a-(s)) [listing 2 of 2 here] | Ratio [5]: 1 |
|  | 10% | O=c1ccn([C@@H]2O[C@H](COCc3cn(C(c4cccc(OC5CCCC5)c4)P(=O)(O)O)nn3)[C@@H](O)[C@H]2O)c(=O)[nH]1 (stereo in doubt; 13b-(l)) |  |
| 39% | 78% | O=c1ccn([C@@H]2O[C@H](COCc3cn(C(c4cccc(OC(F)(F)C(F)F)c4)P(=O)(O)O)nn3)[C@@H](O)[C@H]2O)c(=O)[nH]1 (stereo in doubt; 13f-(l)) [listing 2 of 2 here] | Ratio [5]: 11 |
